The target in data set [1] is T1, Guanine nucleotide-binding protein G(q) subunit alpha (Homo sapiens) (UniProt P50148).
T1 sequence (whole entry): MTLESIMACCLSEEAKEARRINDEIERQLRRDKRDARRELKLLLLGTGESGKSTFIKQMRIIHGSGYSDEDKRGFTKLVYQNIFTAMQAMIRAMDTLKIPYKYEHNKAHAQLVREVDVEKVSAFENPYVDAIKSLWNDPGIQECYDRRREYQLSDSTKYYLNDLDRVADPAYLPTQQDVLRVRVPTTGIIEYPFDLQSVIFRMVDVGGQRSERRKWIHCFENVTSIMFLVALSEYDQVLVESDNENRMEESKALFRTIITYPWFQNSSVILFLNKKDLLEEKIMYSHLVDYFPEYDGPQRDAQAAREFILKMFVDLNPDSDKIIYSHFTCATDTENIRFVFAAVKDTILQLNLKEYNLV
Kind of data set: Binding affinity to Galphaq (unknown origin) expressed in baculovirus-infected insect Hi5 cells assessed as inhibition of BODIPY FL GTPgammaS binding by measuring fluorescence reduction at 30 to 300 uM preincubated for 30 mins followed by BODIPY FL GTPgammaS addition measured for 60 mins by real time nucleotide exchange assay relative to vehicle-treated control. To be noted: BTI-TN-5B1-4. The procedure, abridged:
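Gαq was partially purified from baculovirus-infected Hi5 insect cells (5 × MOI, 48 h). 600 nM protein was preincubated 30 min with compound (DMSO ≤1% v/v final) in 10 mM HEPES, 100 mM NaCl, 5 mM MgCl2, 0.1 mM EDTA, pH 7.4. Exchange was started with 250 nM BODIPY FL GTPγS. Endpoint at 60 min vs vehicle; triplicates, three experiments.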

Data set [2] addresses Guanine nucleotide-binding protein G(i) subunit alpha-1 (Homo sapiens) (UniProt P63096). The data set is described as follows: Binding affinity to human Galphai1 expressed in Escherichia coli BL21 assessed as inhibition of [35S]GTPgammaS binding preincubated for 20 mins followed by [35S]GTPgammaS addition measured for 30 mins by liquid scintillation counting analysis. It counts as functional. The procedure, abridged: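 Human Gαi1 was expressed from pPAL7 (Profinity eXact construct) in E. coli BL21 and affinity purified. 100 nM Gαi1 was preincubated 20 min at 24 °C with peptide, then 0.5 μM [35S]GTPγS was added for 30 min at 24 °C, in duplicate. Filtration on nitrocellulose was followed by washes in cold Tris/MgCl2/EDTA buffer pH 7.4 and scintillation counting. Nonspecific binding was taken with 100 μM GTPγS; results are percent of specific binding without peptide.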
Background: Binding of GTPγS marks nucleotide exchange on a G protein.

In another data set the test system is HEK293. Kind of data set: Cytotoxicity against HEK293 GloSensor cells transfected with Galphai1 coupled with alpha-2 adrenoceptor assessed as effect on cell viability at 10 uM. It is filed as cell-based. Conditions: human, hek293, 10 µM.

Each structure is given as a SMILES string. Activity calls are given as the source filed them. The rule behind the calls is not given here. Peptide text beside a SMILES is read from it.

Chain of Guanine nucleotide-binding protein G(i) subunit alpha-1 (Homo sapiens) (P63096 whole entry): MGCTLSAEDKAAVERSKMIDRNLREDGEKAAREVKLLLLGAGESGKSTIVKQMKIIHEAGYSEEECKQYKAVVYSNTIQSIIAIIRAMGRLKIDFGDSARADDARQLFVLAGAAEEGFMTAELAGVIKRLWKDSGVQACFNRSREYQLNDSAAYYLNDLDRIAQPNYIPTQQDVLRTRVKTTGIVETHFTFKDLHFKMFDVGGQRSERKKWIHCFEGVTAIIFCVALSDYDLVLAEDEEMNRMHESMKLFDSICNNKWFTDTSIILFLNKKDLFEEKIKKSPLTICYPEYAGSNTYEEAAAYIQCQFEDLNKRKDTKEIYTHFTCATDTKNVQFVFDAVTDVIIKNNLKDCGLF

`C1=C(/N=C/c2ccccc2)[N+](Cc2ccccc2)=CCO1`: in data set [1], the inhibition (commonly how much of the control response was suppressed) was under 10%.

Turning to `CSCC[C@H](NC(=O)[C@H](CCCNC(=N)N)NC(=O)[C@H](CCCCN)NC(=O)[C@H](CO)NC(=O)[C@H](CCC(N)=O)NC(=O)[C@H](CO)NC(=O)[C@H](CCCCN)NC(=O)[C@H](C)NC(=O)[C@H](CC(C)C)NC(=O)[C@H](CC(C)C)NC(=O)[C@H](CC(=O)O)NC(=O)[C@H](Cc1ccccc1)NC(=O)[C@H](Cc1ccccc1)NC(=O)[C@H](CC(=O)O)NC(=O)[C@H](CCC(=O)O)NC(=O)[C@H](CCC(=O)O)NC(=O)CNC(=O)[C@H](CCSC)NC(=O)[C@@H](N)[C@@H](C)O)C(=O)N[C@@H](CC(=O)O)C(=O)N[C@@H](CC(=O)O)C(=O)N[C@@H](CCC(N)=O)C(=O)N[C@@H](CCCNC(=N)N)C(=O)N[C@H](C(=O)N[C@@H](CC(=O)O)C(=O)N[C@@H](CC(C)C)C(=O)N[C@@H](C)C(=O)N[C@@H](CCCCN)C(N)=O)C(C)C` (H-TMGEEDFFDLLAKSQSKRMDDQRVDLAK-NH2), the inhibition entry in data set [2] was “Active”. Turning to `SC1=C2CCCCC2=[N+](C[C@@H]2CCCO2)[C@@H](c2ccccc2)N1`, the inhibition in data set [1] was under 10%.

As to `CC(=O)C1=C(C)NC(C(C#N)C#N)=C(C#N)[C@H]1c1ccccc1`, in data set [1], the inhibition is 40%. Consider `CCc1ccc2c(C)nc(NC3=NC(C)(C)CC(C)=N3)nc2c1`, for which the Activity result in the data set with HEK293 is recorded as “Non-toxic”. Further, the inhibition in data set [1] is 50%. On to `Cc1nc(NC(=O)NCCC2=CSC3=NCCCN23)nn1C`, for which, in data set [1], the inhibition was 27%. With `CC(=O)/C(=C(\C)O)[C@@H]1c2ccccc2O[C@H](C(F)(F)F)[C@@H]1[N+](=O)[O-]`, in data set [1], the inhibition was 35%. On the same count and under the same terms, the result for `CCC[C@H]1C[C@](C)(C(=O)CNc2ccccn2)OC1=O` reads under 10%. As to `CC1=CC(C)(C)NC(Nc2nc(-c3ccccc3)c3ccccc3n2)=N1`, the Activity result in the data set with HEK293 was “Toxic”. For the same compound, in data set [1], the inhibition is under 10%. Consider `Cc1cccc(N[C@@]2(C(F)(F)F)NC(c3ccccc3)=NC2=O)n1`, for which the inhibition in data set [1] worked out at 25%.

On to `O=[N+]([O-])[C-](/C=N/C1CCCCC1)/C=N/C1CCCCC1`, for which, in the data set with HEK293, the Activity result is “Non-toxic”. Also, the inhibition in data set [1] was found to be 32%. Take `C/C(=N\c1ccc(O)cc1)c1sc2ccccc2c1O`: the inhibition in data set [1] was under 10%.

For the origin of these results see ChEMBL document CHEMBL3286169, “Development of inhibitors of heterotrimeric Gαi subunits” (Bioorg Med Chem, 2014).
